The source made the active and inactive calls. No cut-off for these calls is given here.
Experiments:
[1] = system: PC-12; assay: Neuroprotective activity in amyloid beta-induced rat PC12 cells assessed as increase of Bcl-2 expression at 0.1 to 10 uM administered 1 hrs prior to amyloid beta challenge measured after 24 hrs by Western blotting; type: functional, cell-based
In short: (§1)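 Lysates (20 or 30 µg) were separated on 12% gels, blotted and probed with anti-Bcl-2 (1:200), with β-actin or GAPDH as loading control. Detection was by ECL.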

[2] = target: Glycogen synthase kinase-3 beta (Rattus norvegicus) (UniProt P18266); assay: Increase in GSK3 beta phosphorylation at Ser9 in amyloid beta-induced rat PC12 cells at 0.1 to 10 uM administered 1 hrs prior to amyloid beta challenge measured after 24 hrs by Western blotting pretreated with PI3K inhibitor LY294002 before compound addition; type: cell-based; conditions: PC-12
Chain of Glycogen synthase kinase-3 beta (Rattus norvegicus) (P18266 whole entry, looked up): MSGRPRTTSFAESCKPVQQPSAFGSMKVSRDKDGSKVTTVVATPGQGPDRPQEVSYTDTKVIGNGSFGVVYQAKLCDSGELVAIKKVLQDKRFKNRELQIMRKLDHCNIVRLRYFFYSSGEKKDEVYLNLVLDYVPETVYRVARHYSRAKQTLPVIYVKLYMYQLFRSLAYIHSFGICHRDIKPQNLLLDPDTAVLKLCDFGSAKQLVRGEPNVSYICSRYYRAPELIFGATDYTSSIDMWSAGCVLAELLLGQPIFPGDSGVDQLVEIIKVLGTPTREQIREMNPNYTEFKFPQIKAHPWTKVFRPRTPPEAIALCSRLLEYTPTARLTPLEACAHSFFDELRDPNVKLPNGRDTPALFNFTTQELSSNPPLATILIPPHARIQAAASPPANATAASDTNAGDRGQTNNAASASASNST
In short: (§2)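 Lysates (20 or 30 µg) were run on 12% SDS-PAGE and immunoblotted for pSer9 GSK-3β and total GSK-3β (1:1000), with β-actin or GAPDH as loading control. Blots shown represent three independent experiments.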

[3] = system: PC-12; assay: Cytoprotective activity in amyloid beta-induced apoptosis in rat PC12 cells administered 1 hr prior to amyloid beta challenge measured after 24 hrs by using Annexin V/PI staining based flow cytometric analysis; type: functional, cell-based
In short: (§3)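 Cells were stained with Annexin V-FITC/PI for 15 min in the dark at room temperature and analysed by flow cytometry. Annexin+/PI− cells were scored early apoptotic and double-positive cells late apoptotic. Mean ± SD of triplicate independent experiments.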

[4] = system: PC-12; assay: Neuroprotective activity in amyloid beta-induced cytotoxicity in rat PC12 cells assessed as cell viability pretreated 1 hrs prior to amyloid beta challenge measured after 24 hrs by MTT assay; type: functional, cell-based
In short: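 PC12 cells at 0.5 × 10^4 per well, serum-starved 12 h, then pretreated 1 h with 0.1, 1.0 or 10 µM. Viability was read by MTT (5 mg/ml, 4 h, 37 °C), with formazan dissolved in DMSO and A570 measured. Mean ± SD of triplicate experiments.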

[5] = target: RAC-alpha serine/threonine-protein kinase (Rattus norvegicus) (UniProt P47196); assay: Induction of PIK3-mediated Akt phosphorylation in amyloid beta-induced rat PC12 cells at 10 uM, treated 1 hrs prior to amyloid beta challenge measured after 24 hrs by Western blotting in presence of PI3K inhibitor LY294002 before compound addition; type: cell-based; conditions: PC-12
Chain of RAC-alpha serine/threonine-protein kinase (Rattus norvegicus) (P47196 whole entry): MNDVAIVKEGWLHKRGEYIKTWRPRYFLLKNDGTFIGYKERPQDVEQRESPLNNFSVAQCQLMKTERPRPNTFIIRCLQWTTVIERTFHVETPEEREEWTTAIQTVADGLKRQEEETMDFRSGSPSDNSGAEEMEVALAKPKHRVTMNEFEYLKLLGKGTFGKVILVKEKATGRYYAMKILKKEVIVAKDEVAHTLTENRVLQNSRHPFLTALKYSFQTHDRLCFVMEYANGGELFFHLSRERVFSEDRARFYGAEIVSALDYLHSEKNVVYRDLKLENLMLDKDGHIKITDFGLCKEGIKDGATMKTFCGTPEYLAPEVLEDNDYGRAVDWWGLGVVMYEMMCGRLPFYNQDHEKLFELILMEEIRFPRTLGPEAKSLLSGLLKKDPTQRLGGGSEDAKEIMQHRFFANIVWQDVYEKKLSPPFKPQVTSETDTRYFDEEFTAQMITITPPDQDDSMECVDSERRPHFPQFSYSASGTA
In short: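 Lysates (20 or 30 µg) were run on 12% SDS-PAGE and immunoblotted for p-Akt and total Akt (1:1000) with ECL detection. Densitometry, mean ± SD of triplicate experiments.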

[6] = system: PC-12; assay: Cytoprotective activity in amyloid beta-induced apoptosis in rat PC12 cells at 0.1 uM administered 1 hr prior to amyloid beta challenge measured after 24 hrs by using Annexin V/PI staining based flow cytometric analysis; type: functional; in short: as §3
[7] = system: PC-12; assay: Cytoprotective activity in amyloid beta-induced apoptosis in rat PC12 cells at 10 uM administered 1 hr prior to amyloid beta challenge measured after 24 hrs by using Annexin V/PI staining based flow cytometric analysis; type: functional; in short: as §3
[8] = system: PC-12; assay: Inhibition of amyloid beta-induced mitochondrial dysfunction in rat PC12 cells at 0.1 to 10 uM administered 1 hr prior to amyloid beta challenge measured after 24 hrs using JC1 fluorescent dye based flow cytometeric analysis; type: functional, cell-based
In short: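 Cells were loaded with JC-1 for 20 min at 37 °C, pelleted at 600g, resuspended in PBS and analysed by flow cytometry on FL1 (525 nm) and FL2 (575 nm). Membrane potential was expressed as the green/red fluorescence ratio. Mean ± SD, triplicate.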

[9] = system: PC-12; assay: Neuroprotective effect against amyloid beta-induced rat PC12 cells assessed as increase of Bcl-2 expression at 0.1 to 10 uM administered 1 hrs prior to amyloid beta challenge measured after 24 hrs by Western blotting pretreated with PI3K inhibitor LY294002 before compound addition; type: functional, cell-based; in short: as §1
[10] = target: Glycogen synthase kinase-3 beta (Rattus norvegicus) (UniProt P18266); assay: Increase in GSK3 beta phosphorylation at Ser9 in amyloid beta-induced rat PC12 cells at 0.1 to 10 uM administered 1 hrs prior to amyloid beta challenge measured after 24 hrs by Western blotting; type: cell-based; conditions: PC-12; in short: as §2
[11] = system: PC-12; assay: Cytoprotective activity in amyloid beta-induced apoptosis in rat PC12 cells at 1 uM administered 1 hr prior to amyloid beta challenge measured after 24 hrs by using Annexin V/PI staining based flow cytometric analysis; type: functional; in short: as §3
[12] = system: PC-12; assay: Neuroprotective effect against amyloid beta-induced apoptosis in rat PC12 cells assessed as upregulation of PI3K-mediated Akt phosphorylation administered 1 hr prior to amyloid beta challenge measured after 24 hrs by Western blotting; type: functional, cell-based
In short: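 Lysate protein (20 or 30 µg) was run on 12% SDS-PAGE and blotted to nitrocellulose. Blots were probed for p-Akt Ser473 and total Akt (1:1000), with β-actin or GAPDH as loading control, and detected by ECL. Densitometry, mean ± SD, triplicate.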

[13] = target: T1, Acetylcholinesterase (Rattus norvegicus) (UniProt P37136); assay: Inhibition of AChE activity in amyloid beta25-35-induced rat PC12 cells at 0.1 to 10 uM, 1 hrs prior to induction after 24 hrs by Ellman assay; type: cell-based; conditions: PC-12
T1 sequence (whole entry): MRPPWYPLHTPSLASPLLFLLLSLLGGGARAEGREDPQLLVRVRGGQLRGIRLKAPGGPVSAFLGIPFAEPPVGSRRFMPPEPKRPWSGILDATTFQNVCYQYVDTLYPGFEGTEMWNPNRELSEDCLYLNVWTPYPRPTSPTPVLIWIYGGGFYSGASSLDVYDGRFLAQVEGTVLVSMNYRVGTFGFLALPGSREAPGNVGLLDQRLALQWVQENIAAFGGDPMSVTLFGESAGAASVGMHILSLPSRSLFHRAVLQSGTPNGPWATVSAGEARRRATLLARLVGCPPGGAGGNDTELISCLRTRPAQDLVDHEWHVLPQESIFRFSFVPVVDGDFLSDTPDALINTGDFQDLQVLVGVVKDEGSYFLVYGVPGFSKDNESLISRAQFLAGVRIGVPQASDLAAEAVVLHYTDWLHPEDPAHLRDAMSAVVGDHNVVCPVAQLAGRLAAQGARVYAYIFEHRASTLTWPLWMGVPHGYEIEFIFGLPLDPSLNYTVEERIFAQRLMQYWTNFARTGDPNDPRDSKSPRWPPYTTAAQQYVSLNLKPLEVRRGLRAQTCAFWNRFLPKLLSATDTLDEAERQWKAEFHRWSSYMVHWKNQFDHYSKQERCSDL
In short: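 Rat PC12 cells in DMEM/10% FBS, serum-starved 12 h, were pretreated 1 h, then exposed 24 h to 30 µM Aβ25-35 (1 mM in water, pre-aggregated 72 h at 37 °C). Lysates were made in high ionic strength buffer (1 M NaCl, Triton X-100, EDTA) and spun 12,000 rpm 20 min at 4 °C. AChE activity in the supernatant was read by Ellman method; three independent experiments.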

[14] = system: PC-12; assay: Inhibition of amyloid beta-induced apoptosis in rat PC12 cells assessed as decrease in caspase-3 dependent cleavage of Ac-DEVD-pNA administered 1 hr prior to amyloid beta challenge measured after 24 hrs by spectrophotometric analysis; type: functional, cell-based
In short: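 Released pNA was read at 405 nm. Activity was normalised to protein and expressed as fold over control cells. Mean ± SD of triplicate experiments.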

SMILES: COc1ccc(-c2cc(=O)c3c(O)cc(O[C@@H]4O[C@H](CO[C@@H]5O[C@@H](C)[C@H](O)[C@@H](O)[C@H]5O)[C@@H](O)[C@H](O)[C@H]4O)cc3o2)cc1 [ACACIIN]
- Activity [1]: Active
- Activity [2]: inactive
- Activity [3]: Dose-dependent effect
- Activity [4]: Dose-dependent effect
- Activity [5]: inactive
- Activity [6]: 20.52%
- Activity [7]: 7.32%
- inhibition [8]: Active
- Activity [9]: inactive
- Activity [10]: Active
- Activity [11]: 11.57%
- Activity [12]: Active
- inhibition [13]: Active
- inhibition [14]: Dose-dependent effect
